According to ChEMBL document CHEMBL1154192, “A series of 1, 2-coupled indane dimers with mast cell stabilisation and smooth muscle relaxation properties” (Eur J Med Chem, 2009):
pIC50: −log10 of the molar value. One block for each molecule: values may come before it.

Key:
Mast cell = assay: Inhibition of compound 48/80-induced histamine release in Wistar rat peritoneal mast cell at 20 uM treated 10 mins before compound 48/80 challenge; assay type: functional
How it was run: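 Peritoneal cells were lavaged from female Wistar rats (250–350 g) into prewarmed (37 °C) HEPES-buffered salt solution, without purification. Cells were centrifuged, washed three times and held at 4 °C. Inhibition is given as percentage of stimulated release, mean ± SEM, n = 5–10.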

Ileum [1] = assay: Inhibition of calcium-induced contraction in guinea pig ileum at 10 uM; assay type: functional; conditions: Cavia porcellus
How it was run: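 Guinea-pig ileum was suspended in calcium-free Krebs solution containing 45 mM K+ and contracted by bringing bath calcium to 2.5 mM (sustained >40 min). At stable maximal contracture a single 1 × 10⁻⁵ M concentration was added. Inhibition is given as percentage of stimulated contraction, mean ± SEM, n = 6–12.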

Ileum [2] = assay: Inhibition of calcium-induced contraction in guinea pig ileum at 0.03 to 10 uM; assay type: functional, tissue-based; conditions: Cavia porcellus
How it was run: (§1)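 Isolated guinea-pig ileum in high-potassium (45 mM), calcium-free modified Krebs solution. Sustained contractures (>40 min) were elicited by raising bath CaCl2 to 2.5 mM. Once contraction reached a stable maximum, compound was added cumulatively (3 × 10⁻⁸ – […]). IC50 was calculated from the concentration-effect curve.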

Ileum [3] = assay: Inhibition of calcium-induced contraction in guinea pig ileum; assay type: functional, tissue-based; conditions: Cavia porcellus; how it was run: as §1
Ileum [4] = assay: Inhibition of calcium-induced contraction in guinea pig ileum at 0.01 uM; assay type: functional; conditions: Cavia porcellus
How it was run: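 Isolated guinea-pig ileum in high-potassium (45 mM), calcium-free modified Krebs solution. Sustained (>40 min) contractures were elicited by raising bath calcium to 2.5 mM with CaCl2. At stable maximum, a single concentration (1 × 10^-8 M) was added. Inhibition was expressed as a percentage of stimulated values, mean ± SEM, n = 6.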

Ileum [5] = assay: Inhibition of calcium-induced contraction in guinea pig ileum at 0.001 to 0.1 uM; assay type: functional, tissue-based; conditions: Cavia porcellus
How it was run: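 Isolated guinea-pig ileum in high-potassium (45 mM), calcium-free modified Krebs solution. CaCl2 was added to raise bath calcium to 2.5 mM, giving sustained (>40 min) contractures. At stable maximum, drug was added cumulatively at […] to 1 × 10^-7 M. Read-out was inhibition of contracture; IC50 was calculated from the concentration-effect curve.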

Compound: CCCCCC1(C2=CCc3ccccc32)Cc2ccccc2C1=O (stereo unspecified)
inhibition at 20 µM (Mast cell): -3.2%
inhibition at 10 µM (Ileum [1]): 18%

Compound: CC/C=C/CC1(C2=CCc3ccccc32)Cc2ccccc2C1O (stereo unspecified)
inhibition at 20 µM (Mast cell): 49.7%
inhibition at 10 µM (Ileum [1]): 25.6%

pIC50 (Ileum [2]): 5.21
pIC50 (Ileum [3]): 5.21
Compound: C=CCC1(C2=CCc3ccccc32)Cc2ccccc2C1O (stereo unspecified)
inhibition at 20 µM (Mast cell): -35.5%
inhibition at 10 µM (Ileum [1]): 79.5%

pIC50 (Ileum [3]): 5.89
Compound: Cc1cc2c(c(C)c1CCO)C(=O)C(C)(C)C2 [PTEROSIN Z]

Compound: O=C1c2ccccc2CC1(Cc1ccccc1)C1=CCc2ccccc21 (stereo unspecified)
inhibition at 20 µM (Mast cell): 24.7%
inhibition at 10 µM (Ileum [1]): 18.9%

Compound: O=C(O)CC1(C2=CCc3ccccc32)Cc2ccccc2C1=O (stereo unspecified)
inhibition at 20 µM (Mast cell): 10.3%
inhibition at 10 µM (Ileum [1]): 1.8%

Compound: COC(=O)CC1(C2=CCc3ccccc32)Cc2ccccc2C1=O (stereo unspecified)
inhibition at 20 µM (Mast cell): 21.9%
inhibition at 10 µM (Ileum [1]): 20.5%

Compound: CCCC1(C2=CCc3ccccc32)Cc2ccccc2C1=O (stereo unspecified)
inhibition at 20 µM (Mast cell): 41.2%
inhibition at 10 µM (Ileum [1]): 51.7%

Compound: CCCC1(C2=CCc3ccccc32)Cc2ccccc2C1O (stereo unspecified)
inhibition at 20 µM (Mast cell): -26%
inhibition at 10 µM (Ileum [1]): 34.3%

Compound: COC(=O)C1=C(C)NC(C)=C(C(=O)OC)C1c1ccccc1[N+](=O)[O-] [NIFEDIPINE]
pIC50 (Ileum [3]): 7.83
inhibition at 0.01 µM (Ileum [4]): 48.1%
pIC50 (Ileum [5]): 7.83

Compound: CC1(C2=CCc3ccccc32)Cc2ccccc2C1=O (stereo unspecified)
inhibition at 20 µM (Mast cell): 15.6%
inhibition at 10 µM (Ileum [1]): 41.3%

Compound: CCC1(C2=CCc3ccccc32)Cc2ccccc2C1=O (stereo unspecified)
inhibition at 20 µM (Mast cell): 19.4%
inhibition at 10 µM (Ileum [1]): 49.6%

Compound: CC/C=C/CC1(C2=CCc3ccccc32)Cc2ccccc2C1=O (stereo unspecified)
inhibition at 20 µM (Mast cell): 32.5%
inhibition at 10 µM (Ileum [1]): 19.9%

Compound: COC(=O)c1ccc(CC2(C3=CCc4ccccc43)Cc3ccccc3C2=O)cc1 (stereo unspecified)
inhibition at 20 µM (Mast cell): -27.8%
inhibition at 10 µM (Ileum [1]): 31.5%

Compound: O=C(O)c1cc(=O)c2c(OCC(O)COc3cccc4oc(C(=O)O)cc(=O)c34)cccc2o1 [CROMOLYN SODIUM]
inhibition at 20 µM (Mast cell): 9.1%
